Laboratory results: ChEMBL document CHEMBL1933018 (Bioorg Med Chem Lett, 2012)

Assays:
[1] = biological target: T1, Corticotropin-releasing factor receptor 1 (Homo sapiens, UniProt P34998); assay: Antagonist activity at human recombinant CRF1 receptor expressed in CHO cells by cAMP assay; type: functional, cell-based
T1 sequence (P34998 whole entry): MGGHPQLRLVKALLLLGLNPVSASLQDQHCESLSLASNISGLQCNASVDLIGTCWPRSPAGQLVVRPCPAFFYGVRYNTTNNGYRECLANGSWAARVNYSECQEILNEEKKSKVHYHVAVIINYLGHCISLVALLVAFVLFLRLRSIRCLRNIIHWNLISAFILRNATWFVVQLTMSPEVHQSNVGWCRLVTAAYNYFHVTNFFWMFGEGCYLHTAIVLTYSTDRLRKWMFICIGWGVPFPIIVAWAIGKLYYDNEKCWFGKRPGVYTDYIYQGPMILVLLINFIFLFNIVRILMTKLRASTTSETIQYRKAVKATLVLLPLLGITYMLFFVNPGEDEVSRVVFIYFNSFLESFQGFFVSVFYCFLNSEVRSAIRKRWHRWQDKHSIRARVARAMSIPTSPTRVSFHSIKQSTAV
Method in brief: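 CHO cells stably expressing recombinant human CRF-1 were grown in DMEM:F12 (1:1) with 10% FBS, 400 µg/ml Geneticin and 1% Glutamax at 37 °C, 5% CO2 to 70% confluence. 10,000 cells/well in PBS with 500 µM IBMX (final) were stimulated with hCRF (108 nM final) plus test compound. cAMP was read by HitHunter cAMP II kit. Compounds were tested repeatedly over a 0.5-log serial dilution series.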

[2] = Intrinsic clearance in liver microsomes; type: ADME, Microsome; conditions: read-out: CLH
Progesterone receptor = biological target: T2, Progesterone receptor (Homo sapiens, UniProt P06401); assay: Antagonist activity at progesterone receptor; type: functional
T2 sequence (P06401 whole entry): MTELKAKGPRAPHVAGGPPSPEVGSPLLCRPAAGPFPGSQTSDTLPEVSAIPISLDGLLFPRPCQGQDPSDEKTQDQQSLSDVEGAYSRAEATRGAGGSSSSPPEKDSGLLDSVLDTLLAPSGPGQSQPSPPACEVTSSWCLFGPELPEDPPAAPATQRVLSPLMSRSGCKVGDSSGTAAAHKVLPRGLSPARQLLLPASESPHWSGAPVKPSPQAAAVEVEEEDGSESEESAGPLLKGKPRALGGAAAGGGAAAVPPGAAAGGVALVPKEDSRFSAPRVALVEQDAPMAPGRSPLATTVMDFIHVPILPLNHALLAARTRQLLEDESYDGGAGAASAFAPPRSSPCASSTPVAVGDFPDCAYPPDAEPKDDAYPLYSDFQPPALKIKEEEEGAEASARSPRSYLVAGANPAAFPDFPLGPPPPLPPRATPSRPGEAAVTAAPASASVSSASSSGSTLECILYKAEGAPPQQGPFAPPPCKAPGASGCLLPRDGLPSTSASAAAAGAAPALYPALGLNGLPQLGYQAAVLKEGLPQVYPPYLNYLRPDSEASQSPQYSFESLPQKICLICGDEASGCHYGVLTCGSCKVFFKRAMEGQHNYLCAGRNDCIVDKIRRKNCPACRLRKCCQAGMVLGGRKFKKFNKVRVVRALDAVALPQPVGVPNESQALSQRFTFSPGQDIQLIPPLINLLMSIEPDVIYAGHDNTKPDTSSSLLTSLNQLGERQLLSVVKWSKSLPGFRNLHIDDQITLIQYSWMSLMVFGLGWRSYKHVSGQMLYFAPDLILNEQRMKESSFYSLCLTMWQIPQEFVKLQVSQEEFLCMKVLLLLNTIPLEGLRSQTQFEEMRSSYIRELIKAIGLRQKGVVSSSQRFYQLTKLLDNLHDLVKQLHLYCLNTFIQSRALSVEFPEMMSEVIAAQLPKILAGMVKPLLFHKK

SMILES | Ki [1] [nM] | microsomal CLint [2] [µL/min/mg] | IC50 (Progesterone receptor) [nM]
CCCCN(CC)c1nc(C)nc2c1c(C)c(COC)n2-c1c(C)cc(C)cc1C | 11 | – | –
CCCCN(CC)c1nc(C)nc2c1c(C)c(C=O)n2-c1c(C)cc(C)cc1C | 52 | – | –
CC#C[C@]1(O)CC[C@H]2[C@@H]3CCC4=CC(=O)CCC4=C3[C@@](Cl)(c3cc(Cl)c(N(C)C)c(Cl)c3)C[C@@]21C | – | 76 | 771
CC#C[C@]1(O)CC[C@H]2[C@@H]3CCC(=O)C(CCC(=O)O)=C3[C@@H](c3ccc(N(C)C=O)cc3)C[C@@]21C | – | – | 430
CCCCN(CC)c1nc(C)nc2c1c(C)c(C)n2-c1c(C)cc(C)cc1C [ANTALARMIN] | 32 | – | –
CC#C[C@]1(O)CC[C@H]2[C@@H]3CCC4=CC(=O)CCC4=C3[C@@H](c3ccc(N(C)C)cc3)C[C@@]21C [MIFEPRISTONE] | – | 92.5 | –
CC#C[C@]1(O)CC[C@H]2[C@@H]3CCC4=CC(=O)CCC4=C3[C@@H](c3ccc(N(C)C=O)cc3)C[C@@]21C | – | 81 | 10
CC#C[C@]1(O)CC[C@H]2[C@@H]3CCC4=CC(=O)CCC4=C3C(c3ccc(N(C)C)cc3)=C[C@@]21C | – | – | 307
CCCCN(CC)c1nc(C)nc2c1c(C)c(CO)n2-c1c(C)cc(C)cc1C | 6 | – | –
